pEC50: −log10 of the molar value.
Assays:
CCRF-CEM [1] = assay: The reversion potency of compound was measured against P-glycoprotein expressing CCRF-CEM cells and expressed as the ratio of ED50 in the absence and presence […]; assay type: functional, Homo sapiens
CCRF-CEM [2] = assay: The chemosensitizing effect was measured against P-glycoprotein expressing CCRF-CEM cells in the presence of […]; assay type: functional; conditions: Homo sapiens, read-out: ED50 (the source's name)
Outline: (§1)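 CCRF-CEM vcr 100 cells (selected stepwise in vincristine; kept in 100 ng/mL vincristine until 1 week before use), RPMI 1640 with 10% FCS. Cytotoxicity of daunomycin or etoposide by MTT reduction, formazan dissolved in 2-propanol/0.04 N HCl, absorbance read. Modifier at 5 μM; six toxin concentrations, triplicate points, ED50 estimated. Reversion potency = toxin ED50 without/with modifier.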

CCRF-CEM [3] = assay: The effective dose was measured against P-glycoprotein expressing CCRF-CEM cells in the presence of 5 uM etoposide; assay type: functional; conditions: Homo sapiens, read-out: ED50 (the source's name); outline: as §1
CCRF-CEM [4] = assay: The percentage uptake of [3H]daunomycin in resistant CCRF-CEM vcr 100 cells to sensitive CCRF-CEM cells in presence of the compound.; assay type: functional, cell-based; conditions: Homo sapiens
Outline: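 Rapid-centrifugation uptake. Resistant CCRF-CEM vcr 100 and sensitive CCRF-CEM cells at 5×10^6 cells/mL in RPMI 1640 with 2% FCS. Modifier (final 5 μM, from 100× DMSO stock) added 10 min before [3H]daunomycin (0.4 μCi/mL; total daunomycin final 1 μmol/L). Sampled at 0–60 min, spun through phthalate oil, pellets solubilized in NaOH/SDS, counted by LSC. Expressed as % of sensitive-cell uptake.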

CCRF-CEM [5] = assay: The reversion potency of compound was measured against P-glycoprotein expressing CCRF-CEM cells and expressed as the ratio of ED50 in the absence and presence of etoposide; assay type: functional, Homo sapiens; outline: as §1
CCRF-CEM [6] = assay: The effective dose was measured against P-glycoprotein expressing CCRF-CEM cells in the presence of […]; assay type: functional; conditions: Homo sapiens, read-out: ED50 (the source's name); outline: as §1

Compound | RP (CCRF-CEM [1]) | pEC50 (CCRF-CEM [2]) | pEC50 (CCRF-CEM [3]) | Uptake (CCRF-CEM [4]) | RP (CCRF-CEM [5]) | pEC50 (CCRF-CEM [6])
CCCNCC(O)c1oc2ccccc2c1CCc1ccccc1 (stereo not given) | 7 | 6.70 | – | – | – | –
CCN(CC)CC(O)COc1ccccc1C(=O)CCc1ccccc1 (stereo not given) | 12 | 6.94 | 5.47 | 68% | – | –
O=C(CCc1ccccc1)c1ccccc1OCC(O)CN1CCOCC1 (stereo not given) | 4 | 6.44 | – | – | – | –
O=C(CCc1ccccc1)c1ccccc1OCC(O)CN1CCN(c2ccc(F)cc2)CC1 (stereo not given) | 34 | 7.39 | 5.99 | 92% | 3.4 | –
CCCNCC(O)COc1ccccc1C(=O)CCc1ccccc1 (stereo not given) [PROPAFENONE] | 16 | 7.06 | – | 65% | – | –
CC(C)N(CC(O)COc1ccccc1C(=O)CCc1ccccc1)C(C)C (stereo not given) | 22 | 7.19 | – | 82% | – | –
CC(=O)c1ccccc1OCC(O)CN1CCCCC1 (stereo not given) | 2 | 6.11 | – | – | – | –
O=C(CCc1ccccc1)c1ccccc1OCC(O)CN1CCCCC1 (stereo not given) | 30 | 7.34 | 5.48 | 83% | 1.1 | –
CCN(CC)CC(O)COc1ccccc1C(=O)c1ccccc1 (stereo not given) | 9 | 6.82 | – | – | – | –
COc1ccc(CCN(C)CCCC(C#N)(c2ccc(OC)c(OC)c2)C(C)C)cc1OC (stereo not given) | – | – | 5.47 | 79% | – | 7.35
O=C(CCc1ccccc1)c1ccccc1OCC(O)CN1CCCC1 (stereo not given) | 20 | 7.15 | – | – | – | –
CCCN(C)CC(O)COc1ccccc1C(=O)CCc1ccccc1 (stereo not given) | 26 | 7.26 | – | – | – | –
COc1ccc(N2CCN(CC(O)COc3ccccc3C(=O)CCc3ccccc3)CC2)cc1 (stereo not given) | 42 | 7.48 | 6.02 | 96% | 3.7 | –
Cc1ccccc1N1CCN(CC(O)COc2ccccc2C(=O)CCc2ccccc2)CC1 (stereo not given) | 33 | 7.37 | 6.19 | 96% | 5.4 | –
